Measurements collected from several papers.
Lines come from different studies, so protocols differ.
F10 trypsin-like site: Coagulation factor X, trypsin-like site (F10, Homo sapiens, UniProt P00742)
PCNA: Proliferating cell nuclear antigen (PCNA, Homo sapiens, UniProt P12004)
ADRB2: Beta-2 adrenergic receptor (ADRB2, Homo sapiens, UniProt P07550)
Ntsr1: Neurotensin receptor type 1 (Ntsr1, Rattus norvegicus, UniProt P20789)
MMP2: 72 kDa type IV collagenase (MMP2, Homo sapiens, UniProt P08253)

CN1[C@@H]2C[C@@H](OC(=O)[C@H](CO)c3ccccc3)C[C@H]1[C@@H]1O[C@@H]12  Ki (Ileal sodium/bile acid cotransporter (SLC10A2, Homo sapiens, UniProt Q12908); transporter uptake, inhibitor): 6450 µM
NCC(O)c1cc(O)c(O)cc1F (stereo not shown)  Ki (Beta-2 adrenergic receptor (ADRB2, Homo sapiens, UniProt P07550, N293A); ligand displacement, radioligand; cell membranes): 5450 µM
CC(C)(C)[C@H](NC(=O)[C@H](CCONC(=N)N)NC(=O)Cc1ccc(CNC(=N)N)cc1)C(=O)N[C@@H](CCCCN)C(=O)NCc1ccc(C(=N)N)cc1  Ki (F10 trypsin-like site; enzyme activity, inhibitor; pH 8): 26 µM
O=C1C2(Cl)C3(Cl)C4(Cl)C(Cl)(Cl)C5(Cl)C3(Cl)C1(Cl)C5(Cl)C24Cl (stereo not shown)  IC50 (Histone-lysine N-methyltransferase SETD7 (SETD7, Homo sapiens, UniProt Q8WTS6); enzyme activity, inhibitor): > 333 µM
CC[C@H](C)[C@H](NC(=O)[C@H](CCCCN)NC(=O)[C@H](CO)NC(=O)[C@H](CC(=O)O)NC(=O)[C@H](CCCCN)NC(=O)[C@H](CCCCN)NC(=O)CNC(=O)[C@H](Cc1c[nH]cn1)NC(=O)[C@@H](N)CCC(N)=O)C(=O)N[C@H](C(=O)N[C@@H](CC(=O)O)C(=O)N[C@@H](Cc1c[nH]cn1)C(=O)N[C@@H](Cc1ccccc1)C(=O)N[C@@H](CCSC)C(=O)N[C@@H](CCCNC(=N)N)C(=O)N[C@@H](CC(C)C)C(=O)N1CCC[C@H]1C(=O)N[C@@H](CCCCN)C(=O)N[C@@H](C)C(=O)O)[C@@H](C)O  Kd (PCNA; binding, ITC; pH 7.4): 3.28 µM
CC(C)(C)[C@H](NC(=O)[C@H](CCCNC(=N)N)NC(=O)Cc1ccc(CNC(=N)N)cc1)C(=O)N[C@@H](CCCNC(=N)N)C(=O)NCc1ccc(C(=N)N)cc1  Ki (F10 trypsin-like site; enzyme activity, inhibitor; pH 8): 7.1 µM
CC[C@H](C)[C@H](NC(=O)[C@H](CCCCN)NC(=O)[C@H](CO)NC(=O)[C@H](CC(=O)O)NC(=O)[C@H](CCCCN)NC(=O)[C@H](CCCCN)NC(=O)CNC(=O)[C@H](Cc1c[nH]cn1)NC(=O)[C@@H](N)CCC(N)=O)C(=O)N[C@@H](C)C(=O)N[C@@H](CC(=O)O)C(=O)N[C@@H](Cc1c[nH]cn1)C(=O)N[C@@H](Cc1ccccc1)C(=O)N[C@@H](CCSC)C(=O)N[C@@H](CCCNC(=N)N)C(=O)N[C@@H](CC(C)C)C(=O)N1CCC[C@H]1C(=O)N[C@@H](CCCCN)C(=O)N[C@@H](C)C(=O)O  Kd (PCNA; binding, ITC; pH 7.4): 55.5 µM
C[C@H](N)Cn1ncc2ccc3c(c21)CCCO3  Ki (ADRB2; cell-free assay, radioligand): 0.48 µM
O=C(N[C@H](C(=O)O)C1CCCCC1)c1cc(-c2c(F)cccc2F)n(-c2ccnc3cc(Cl)ccc23)n1  Kb (Ntsr1; calcium signal, antagonist, fluorescence): > 10 µM
CC[C@H](C)[C@H](NC(=O)[C@H](C)NC(=O)[C@H](CO)NC(=O)[C@H](CC(=O)O)NC(=O)[C@H](CCCCN)NC(=O)[C@H](CCCCN)NC(=O)CNC(=O)[C@H](Cc1c[nH]cn1)NC(=O)[C@@H](N)CCC(N)=O)C(=O)N[C@H](C(=O)N[C@@H](CC(=O)O)C(=O)N[C@@H](Cc1c[nH]cn1)C(=O)N[C@@H](Cc1ccccc1)C(=O)N[C@@H](CCSC)C(=O)N[C@@H](CCCNC(=N)N)C(=O)N[C@@H](CC(C)C)C(=O)N1CCC[C@H]1C(=O)N[C@@H](CCCCN)C(=O)N[C@@H](C)C(=O)O)[C@@H](C)O  Kd (PCNA; binding, ITC; pH 7.4): 24.9 µM
NCC(O)c1ccc(O)cc1 (stereo not shown)  IC50 (ADRB2; ligand displacement, radioligand; cell membranes): 73.7 µM
CC(C)C[C@H](NC(=O)[C@H](CCC(N)=O)NC(=O)[C@H](CC(C)C)NC(=O)[C@H](CO)NC(=O)[C@H](CO)NC(=O)[C@@H]1CCCN1C(=O)[C@H](Cc1c[nH]c2ccccc12)NC(=O)[C@H](CCC(N)=O)NC(=O)[C@H](Cc1c[nH]c2ccccc12)NC(=O)[C@H](Cc1c[nH]c2ccccc12)NC(=O)[C@@H](N)Cc1c[nH]cn1)C(=O)N[C@@H](CCCNC(=N)N)C(=O)NCC(=O)NCC(=O)NCC(=O)N[C@@H](CO)C(=O)O  IC50 (MMP2; enzyme activity, inhibitor, fluorescence): 0.078 µM
CC[C@H](C)[C@H](NC(=O)[C@H](CCCCN)NC(=O)[C@H](CO)NC(=O)[C@H](CC(=O)O)NC(=O)[C@H](CCCCN)NC(=O)[C@H](CCCCN)NC(=O)CNC(=O)[C@H](Cc1c[nH]cn1)NC(=O)[C@@H](N)CCC(N)=O)C(=O)N[C@H](C(=O)N[C@@H](CC(=O)O)C(=O)N[C@@H](Cc1c[nH]cn1)C(=O)N[C@@H](Cc1ccccc1)C(=O)N[C@@H](C)C(=O)N[C@@H](CCCNC(=N)N)C(=O)N[C@@H](CC(C)C)C(=O)N1CCC[C@H]1C(=O)N[C@@H](CCCCN)C(=O)N[C@@H](C)C(=O)O)[C@@H](C)O  Kd (PCNA; binding, ITC; pH 7.4): 1.65 µM
COc1ccc(-c2cc(C(=O)N[C@H](C(=O)O)C3CCCCC3)nn2-c2ccnc3cc(Cl)ccc23)c(OC)c1  Kb (Ntsr1; calcium signal, antagonist, fluorescence): > 10 µM
CC(C)(C)[C@H](NC(=O)[C@H](CCCNC(=N)N)NC(=O)Cc1ccc(CNC(=N)N)cc1)C(=O)N[C@@H](CCONC(=N)N)C(=O)NCc1ccc(C(=N)N)cc1  Ki (F10 trypsin-like site; enzyme activity, inhibitor; pH 8): 15 µM
CC[C@H](C)[C@H](NC(=O)[C@H](CCCCN)NC(=O)[C@H](CO)NC(=O)[C@H](CC(=O)O)NC(=O)[C@H](CCCCN)NC(=O)[C@H](CCCCN)NC(=O)CNC(=O)[C@H](Cc1c[nH]cn1)NC(=O)[C@@H](N)CCC(N)=O)C(=O)N[C@H](C(=O)N[C@@H](CC(=O)O)C(=O)N[C@@H](Cc1c[nH]cn1)C(=O)N[C@@H](Cc1ccccc1)C(=O)N[C@@H](CCSC)C(=O)N[C@@H](C)C(=O)N[C@@H](CC(C)C)C(=O)N1CCC[C@H]1C(=O)N[C@@H](CCCCN)C(=O)N[C@@H](C)C(=O)O)[C@@H](C)O  Kd (PCNA; binding, ITC; pH 7.4): 4.27 µM
CCOC(=O)C(CC)(CCCSCCOCCOCCNc1ccc([N+](=O)[O-])c2nonc12)NC(=O)c1ccc(C2CC2)c(Cc2ccc(F)cc2)n1 (racemic)  EC50 (Cannabinoid receptor 2 (CNR2, Homo sapiens, UniProt P34972); cAMP, agonist): 4.7 nM
O=C(N[C@H]1COC(=O)[C@@H](NC(=O)c2cccc(O)c2[O-])COC(=O)[C@@H](NC(=O)c2cccc(O)c2[O-])COC1=O)c1cccc(O)c1[O-].[Fe+3]  Kd (Neutrophil gelatinase-associated lipocalin (LCN2, Homo sapiens, UniProt P80188, C107S); binding, fluorescence; pH 5.5): 0.00015 µM
C#CCOc1ccc(S(=O)(=O)CC2CS2)cc1 (racemic)  IC50 (MMP2; enzyme activity, inhibitor, fluorescence): 7 µM
CCCCOc1ccc(C(=O)CCN2CCCCC2)cc1  IC50 (Histamine H3 receptor (HRH3, Homo sapiens, UniProt Q9Y5N1); ligand displacement, radioligand): 3.89 µM
CC(=O)N[C@@H](C)C(=O)N1CCC[C@H]1C(=O)N[C@@H](CC(C)C)C(=O)N[C@H](C(=O)N[C@@H](CCCNC(=N)N)C(=O)NCC(=O)N[C@@H](CO)C(=O)N[C@@H](CS)C(=O)N[C@@H](CCCNC(=N)N)C(=O)N[C@@H](CCCCN)C(=O)N[C@@H](CCCNC(=N)N)C(=O)N[C@@H](CC(N)=O)C(=O)N[C@@H](CCCNC(=N)N)C(=O)N[C@@H](CO)C(=O)N1CCC[C@H]1C(=O)N[C@@H](CCC(=O)O)C(=O)N[C@@H](CCCNC(=N)N)C(N)=O)[C@@H](C)O  Kd (WD repeat-containing protein 5 (WDR5, Homo sapiens, UniProt P61964); binding, ITC; pH 7): 14.6 µM
CC[C@H](C)[C@H](NC(=O)[C@H](CCCNC(=N)N)NC(=O)[C@H](CO)NC(=O)[C@H](CC(=O)O)NC(=O)[C@H](CCCCN)NC(=O)[C@H](CCCCN)NC(=O)CNC(=O)[C@H](Cc1c[nH]cn1)NC(=O)[C@@H](N)CCC(N)=O)C(=O)N[C@H](C(=O)N[C@@H](CC(=O)O)C(=O)N[C@@H](Cc1c[nH]cn1)C(=O)N[C@@H](Cc1ccccc1)C(=O)N[C@@H](CCSC)C(=O)N[C@@H](CCCNC(=N)N)C(=O)N[C@@H](CC(C)C)C(=O)N1CCC[C@H]1C(=O)N[C@@H](CCCCN)C(=O)N[C@@H](C)C(=O)O)[C@@H](C)O  Kd (PCNA; binding, ITC; pH 7.4): 6.67 µM
NCC(O)c1ccc(O)c(O)c1F (stereo not shown)  Ki (Beta-2 adrenergic receptor (ADRB2, Homo sapiens, UniProt P07550, N293F); ligand displacement, radioligand; cell membranes): 216 µM
c1ccc2c(c1)-c1cccc3cccc-2c13  Kd (Cytochrome P450 1B1 (CYP1B1, Homo sapiens, UniProt Q16678); binding, absorbance; pH 7.4): 1.6 µM
CCC#CCOc1ccc(S(=O)(=O)CC2CS2)cc1 (racemic)  IC50 (MMP2; enzyme activity, inhibitor, fluorescence): 14 µM
